In ChEMBL document CHEMBL5058577, “EUbOPEN Chemogenomics Library 2 (Multiplex)” (2022):

Test system: HEK-293T
Assay: Multiplex assay against HEK293T
Format: toxicity, cell-based
Settings: human
Method in brief: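 Live cells carried four stains from seeding: Hoechst33342, BioTracker Green Microtubule Cytoskeleton Dye, MitoTracker Red and Annexin V Alexa Fluor 680. They were imaged on a CQ1 microscope at 37°C and 5% CO2 after compound addition. Using CellPathfinder machine-learning gating, cells were split into Hoechst high-intensity objects or normal cells, normal cells into healthy, pyknosed or fragmented nuclei, and pyknosed cells into mitotic or apoptotic; tubulin, mitochondrial-mass and membrane-permeability phenotypes are per cents of healthy-nucleus cells.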

[1] = 12 h, 1 µM, compound concentration 1 uM, replicate 1
[2] = 12 h, 1 µM, compound concentration 1 uM, replicate 2
[3] = 12 h, 10 µM, compound concentration 10 uM, replicate 1
[4] = 12 h, 10 µM, compound concentration 10 uM, replicate 2
[5] = 24 h, 1 µM, compound concentration 1 uM, replicate 1
[6] = 24 h, 1 µM, compound concentration 1 uM, replicate 2
[7] = 24 h, 10 µM, compound concentration 10 uM, replicate 1
[8] = 24 h, 10 µM, compound concentration 10 uM, replicate 2
[9] = 48 h, 1 µM, compound concentration 1 uM, replicate 1
[10] = 48 h, 1 µM, compound concentration 1 uM, replicate 2
[11] = 48 h, 10 µM, compound concentration 10 uM, replicate 1
[12] = 48 h, 10 µM, compound concentration 10 uM, replicate 2

## CC(C)c1noc(N2CCC(COc3ccc(-c4ccc(S(C)(=O)=O)cc4)nc3)CC2)n1 [GSK-1292263]
[1]
  Population Apoptotic (%): 37%
  Population Fragmented Nuclei (%): 8%
  Population Healthy Nuclei (%): 78%
  Population Hoechst High Intensity Objects (%): 5%
  Population Membrane Permeable-Phenotype (%): 0%
  Population Mitochondria Different-Phenotype (%): 42%
  Population Mitotic Cells (%): 62%
  Population Normal (%): 94%
  Population Pyknosed Nuclei (%): 12%
  Population Tubulin-Different-Phenotype (%): 32%
  Total Cell Count: 440
[2]
  Population Apoptotic (%): 25%
  Population Fragmented Nuclei (%): 6%
  Population Healthy Nuclei (%): 86%
  Population Hoechst High Intensity Objects (%): 6%
  Population Mitochondria Different-Phenotype (%): 53%
  Population Mitotic Cells (%): 74%
  Population Normal (%): 93%
  Population Pyknosed Nuclei (%): 7%
  Population Tubulin-Different-Phenotype (%): 13%
  Total Cell Count: 522
[3]
  Population Apoptotic (%): 50%
  Population Fragmented Nuclei (%): 6%
  Population Healthy Nuclei (%): 71%
  Population Hoechst High Intensity Objects (%): 13%
  Population Membrane Permeable-Phenotype (%): 0%
  Population Mitochondria Different-Phenotype (%): 69%
  Population Mitotic Cells (%): 50%
  Population Normal (%): 86%
  Population Pyknosed Nuclei (%): 22%
  Population Tubulin-Different-Phenotype (%): 55%
  Total Cell Count: 311
[4]
  Population Apoptotic (%): 43%
  Population Fragmented Nuclei (%): 7%
  Population Healthy Nuclei (%): 78%
  Population Hoechst High Intensity Objects (%): 16%
  Population Mitochondria Different-Phenotype (%): 77%
  Population Mitotic Cells (%): 56%
  Population Normal (%): 83%
  Population Pyknosed Nuclei (%): 13%
  Population Tubulin-Different-Phenotype (%): 40%
  Total Cell Count: 279
[5]
  Population Apoptotic (%): 23%
  Population Fragmented Nuclei (%): 8%
  Population Healthy Nuclei (%): 78%
  Population Hoechst High Intensity Objects (%): 5%
  Population Membrane Permeable-Phenotype (%): 0%
  Population Mitochondria Different-Phenotype (%): 27%
  Population Mitotic Cells (%): 76%
  Population Normal (%): 94%
  Population Pyknosed Nuclei (%): 12%
  Population Tubulin-Different-Phenotype (%): 25%
  Total Cell Count: 545
[6]
  Population Apoptotic (%): 25%
  Population Fragmented Nuclei (%): 7%
  Population Healthy Nuclei (%): 82%
  Population Hoechst High Intensity Objects (%): 3%
  Population Mitochondria Different-Phenotype (%): 29%
  Population Mitotic Cells (%): 74%
  Population Normal (%): 96%
  Population Pyknosed Nuclei (%): 9%
  Population Tubulin-Different-Phenotype (%): 9%
  Total Cell Count: 608
[7]
  Population Apoptotic (%): 64%
  Population Fragmented Nuclei (%): 8%
  Population Healthy Nuclei (%): 79%
  Population Hoechst High Intensity Objects (%): 8%
  Population Membrane Permeable-Phenotype (%): 0%
  Population Mitochondria Different-Phenotype (%): 58%
  Population Mitotic Cells (%): 35%
  Population Normal (%): 91%
  Population Pyknosed Nuclei (%): 12%
  Population Tubulin-Different-Phenotype (%): 49%
  Total Cell Count: 384
[8]
  Population Apoptotic (%): 46%
  Population Fragmented Nuclei (%): 11%
  Population Healthy Nuclei (%): 74%
  Population Hoechst High Intensity Objects (%): 10%
  Population Mitochondria Different-Phenotype (%): 59%
  Population Mitotic Cells (%): 53%
  Population Normal (%): 89%
  Population Pyknosed Nuclei (%): 13%
  Population Tubulin-Different-Phenotype (%): 28%
  Total Cell Count: 354
[9]
  Population Apoptotic (%): 22%
  Population Fragmented Nuclei (%): 10%
  Population Healthy Nuclei (%): 81%
  Population Hoechst High Intensity Objects (%): 3%
  Population Membrane Permeable-Phenotype (%): 1%
  Population Mitochondria Different-Phenotype (%): 23%
  Population Mitotic Cells (%): 77%
  Population Normal (%): 96%
  Population Pyknosed Nuclei (%): 8%
  Population Tubulin-Different-Phenotype (%): 14%
  Total Cell Count: 865
[10]
  Population Apoptotic (%): 23%
  Population Healthy Nuclei (%): 83%
  Population Hoechst High Intensity Objects (%): 1%
  Population Mitochondria Different-Phenotype (%): 14%
  Population Mitotic Cells (%): 76%
  Population Normal (%): 98%
  Population Pyknosed Nuclei (%): 5%
  Population Tubulin-Different-Phenotype (%): 10%
  Total Cell Count: 882
[11]
  Population Apoptotic (%): 32%
  Population Fragmented Nuclei (%): 10%
  Population Healthy Nuclei (%): 79%
  Population Hoechst High Intensity Objects (%): 10%
  Population Membrane Permeable-Phenotype (%): 0%
  Population Mitochondria Different-Phenotype (%): 50%
  Population Mitotic Cells (%): 67%
  Population Normal (%): 89%
  Population Pyknosed Nuclei (%): 9%
  Population Tubulin-Different-Phenotype (%): 28%
  Total Cell Count: 506
[12]
  Population Apoptotic (%): 30%
  Population Fragmented Nuclei (%): 13%
  Population Healthy Nuclei (%): 78%
  Population Hoechst High Intensity Objects (%): 5%
  Population Mitochondria Different-Phenotype (%): 37%
  Population Mitotic Cells (%): 69%
  Population Normal (%): 94%
  Population Pyknosed Nuclei (%): 8%
  Population Tubulin-Different-Phenotype (%): 18%
  Total Cell Count: 595
